Measurements from ChEMBL document CHEMBL4699443, “Position of lipidation influences anticancer activity of Smac analogs” (Bioorg Med Chem Lett, 2019).
Active and inactive are the calls of the source. The rule behind the calls is not given here. Starred links: 1 amine or outer side, 2 acyl side, 3 side chain; linkers in the order of their positions; H or OH if unused. Non-standard residues stand in square brackets, D forms with d. Residues, ends and D or L forms follow the SMILES beside them. *: point of attachment. Pro(cis-4-OPh) = O=C(O)[C@@H]1C[C@H](Oc2ccccc2)CN1; Phe(3,5-F2) = N[C@@H](Cc1cc(F)cc(F)c1)C(=O)O; Bip = N[C@@H](Cc1ccc(-c2ccccc2)cc1)C(=O)O; Cysteamide = C(CS[*:3])N[*:1]; Tle = CC(C)(C)[C@H](N)C(=O)O; X1 = CCCCCCCCCCCCCCCCCCSCCN*; NMeA = CN[C@@H](C)C(=O)O; X3 = CCCCCCCCCCCCCCCCCC*; Ac4c = NC1(C(=O)O)CCC1

Legend:
Jurkat = experiment: Antiproliferative activity against human Jurkat cells assessed as growth inhibition after 48 hrs by PrestoBlue dye based fluorescence assay; type: functional, cell-based
KOPN-8 [1] = experiment: Antiproliferative activity against human KOPN-8 cells assessed as growth inhibition after 48 hrs by PrestoBlue dye based fluorescence assay; type: functional, cell-based; settings: KOPN-8, 48 h
MOLT-4 = experiment: Antiproliferative activity against human MOLT-4 cells assessed as growth inhibition after 48 hrs by PrestoBlue dye based fluorescence assay; type: functional, cell-based; settings: MOLT-4, 48 h
MV4-11 = experiment: Antiproliferative activity against human MV4-11 cells assessed as growth inhibition after 48 hrs by PrestoBlue dye based fluorescence assay; type: functional, cell-based; settings: MV4-11, 48 h
NALM-6 = experiment: Antiproliferative activity against human NALM6 cells assessed as growth inhibition after 48 hrs by PrestoBlue dye based fluorescence assay; type: functional, cell-based; settings: NALM-6, 48 h
[2] = Antiproliferative activity against human CEMTL cells assessed as growth inhibition after 48 hrs by PrestoBlue dye based fluorescence assay; type: functional, cell-based; settings: CEM-TL
THP-1 = experiment: Antiproliferative activity against human THP1 cells assessed as growth inhibition after 48 hrs by PrestoBlue dye based fluorescence assay; type: functional, cell-based; settings: THP-1, 48 h
TF-1 = experiment: Antiproliferative activity against human TF1 cells assessed as growth inhibition after 48 hrs by PrestoBlue dye based fluorescence assay; type: functional, cell-based; settings: TF-1, 48 h
KOPN-8 [3] = experiment: Induction of apoptosis in human KOPN8 cells assessed as viable cells at 10 uM after 24 hrs by AnnexinV/PI-staining based flow cytometry; type: functional; settings: read-out: Activity
Summary of the method: (§1)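 KOPN-8 cells treated with 1 or 10 μM compound, alone or as an equimolar two-compound mixture. Cultured for a time course, then stained with annexin V and propidium iodide. Read by flow cytometry; populations gated by annexin V/PI staining, including annexin V+/PI+ double positives.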

KOPN-8 [4] = experiment: Induction of apoptosis in human KOPN8 cells assessed as early apoptotic cells at 10 uM after 24 hrs by AnnexinV/PI-staining based flow cytometry; type: functional; summary of the method: as §1
KOPN-8 [5] = experiment: Induction of apoptosis in human KOPN8 cells assessed as late apoptotic cells at 10 uM after 24 hrs by AnnexinV/PI-staining based flow cytometry; type: functional; summary of the method: as §1
KOPN-8 [6] = experiment: Induction of apoptosis in human KOPN8 cells assessed as necrotic cells at 10 uM after 24 hrs by AnnexinV/PI-staining based flow cytometry; type: functional; summary of the method: as §1
KOPN-8 [7] = experiment: Induction of apoptosis in human KOPN8 cells assessed as viable cells at 10 uM after 48 hrs by AnnexinV/PI-staining based flow cytometry; type: functional; settings: read-out: Activity; summary of the method: as §1
KOPN-8 [8] = experiment: Induction of apoptosis in human KOPN8 cells assessed as early apoptotic cells at 10 uM after 48 hrs by AnnexinV/PI-staining based flow cytometry; type: functional; summary of the method: as §1
KOPN-8 [9] = experiment: Induction of apoptosis in human KOPN8 cells assessed as late apoptotic cells at 10 uM after 48 hrs by AnnexinV/PI-staining based flow cytometry; type: functional; summary of the method: as §1
KOPN-8 [10] = experiment: Induction of apoptosis in human KOPN8 cells assessed as necrotic cells at 10 uM after 48 hrs by AnnexinV/PI-staining based flow cytometry; type: functional; summary of the method: as §1
KOPN-8 [11] = experiment: Induction of apoptosis in human KOPN8 cells assessed as viable cells at 10 uM after 72 hrs by AnnexinV/PI-staining based flow cytometry; type: functional; settings: read-out: Activity; summary of the method: as §1
KOPN-8 [12] = experiment: Induction of apoptosis in human KOPN8 cells assessed as early apoptotic cells at 10 uM after 72 hrs by AnnexinV/PI-staining based flow cytometry; type: functional; summary of the method: as §1
KOPN-8 [13] = experiment: Induction of apoptosis in human KOPN8 cells assessed as late apoptotic cells at 10 uM after 72 hrs by AnnexinV/PI-staining based flow cytometry; type: functional; summary of the method: as §1
KOPN-8 [14] = experiment: Induction of apoptosis in human KOPN8 cells assessed as necrotic cells at 10 uM after 72 hrs by AnnexinV/PI-staining based flow cytometry; type: functional; summary of the method: as §1
KOPN-8 [15] = experiment: Induction of apoptosis in human KOPN8 cells assessed as viable cells at 10 uM after 168 hrs by AnnexinV/PI-staining based flow cytometry; type: functional; settings: read-out: Activity; summary of the method: as §1
KOPN-8 [16] = experiment: Induction of apoptosis in human KOPN8 cells assessed as early apoptotic cells at 10 uM after 168 hrs by AnnexinV/PI-staining based flow cytometry; type: functional; summary of the method: as §1
KOPN-8 [17] = experiment: Induction of apoptosis in human KOPN8 cells assessed as late apoptotic cells at 10 uM after 168 hrs by AnnexinV/PI-staining based flow cytometry; type: functional; summary of the method: as §1
KOPN-8 [18] = experiment: Induction of apoptosis in human KOPN8 cells assessed as necrotic cells at 10 uM after 168 hrs by AnnexinV/PI-staining based flow cytometry; type: functional; summary of the method: as §1
KOPN-8 [19] = experiment: Induction of apoptosis in human KOPN8 cells assessed as increase in caspase 3/7 activity at 0.1 to 50 uM after 24 hrs by Caspase-glo reagent based microplate reader analysis relative to control; type: functional; settings: dose microM 0.1-50
Summary of the method: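 MDA-MB-231 or KOPN-8 cells treated at concentrations across 0–50 μM in dose response. Enzymatic activity of caspase-3/7 and caspase-9 measured and expressed as fold increase.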

KOPN-8 [20] = experiment: Induction of apoptosis in human KOPN8 cells assessed as increase in caspase 9 activity at 0.1 to 50 uM after 24 hrs by Caspase-glo reagent based microplate reader analysis relative to control; type: functional; settings: dose microM 0.1-50, time […]
[21] = Antiproliferative activity against human BTTR cells assessed as growth inhibition after 48 hrs by PrestoBlue dye based fluorescence assay; type: functional, cell-based
HCC1954 = experiment: Antiproliferative activity against human HCC1954 cells assessed as growth inhibition after 48 hrs by PrestoBlue dye based fluorescence assay; type: functional, cell-based; settings: HCC1954, 48 h
MCF7 = experiment: Antiproliferative activity against human MCF7 cells assessed as growth inhibition after 48 hrs by PrestoBlue dye based fluorescence assay; type: functional, cell-based; settings: MCF7, 48 h
MDA-MB-231 = experiment: Antiproliferative activity against human MDA-MB-231 cells assessed as growth inhibition after 48 hrs by PrestoBlue dye based fluorescence assay; type: functional, cell-based; settings: MDA-MB-231, 48 h
[22] = Antiproliferative activity against human CEM-R cells assessed as growth inhibition after 48 hrs by PrestoBlue dye based fluorescence assay; type: functional, cell-based
[23] = Antiproliferative activity against human M249 cells assessed as growth inhibition after 48 hrs by PrestoBlue dye based fluorescence assay; type: functional, cell-based; settings: M249, 48 h
SK-MEL-28 = experiment: Antiproliferative activity against human SK-MEL-28 cells assessed as growth inhibition after 48 hrs by PrestoBlue dye based fluorescence assay; type: functional, cell-based; settings: SK-MEL-28, 48 h
BXPC-3 = experiment: Antiproliferative activity against human BxPC3 cells assessed as growth inhibition after 48 hrs by PrestoBlue dye based fluorescence assay; type: functional, cell-based; settings: BXPC-3, 48 h
[24] = Antiproliferative activity against human COLO357/FG cells assessed as growth inhibition after 48 hrs by PrestoBlue dye based fluorescence assay; type: functional, cell-based; settings: COLO 357/FG
DU-145 = experiment: Antiproliferative activity against human DU145 cells assessed as growth inhibition after 48 hrs by PrestoBlue dye based fluorescence assay; type: functional, cell-based; settings: DU-145, 48 h
VCaP = experiment: Antiproliferative activity against human VCap cells assessed as growth inhibition after 48 hrs by PrestoBlue dye based fluorescence assay; type: functional, cell-based
SW480 = experiment: Antiproliferative activity against human SW480 cells assessed as growth inhibition after 48 hrs by PrestoBlue dye based fluorescence assay; type: functional, cell-based; settings: SW480, 48 h
T84 = experiment: Antiproliferative activity against human T84 cells assessed as growth inhibition after 48 hrs by PrestoBlue dye based fluorescence assay; type: functional, cell-based; settings: T84, 48 h
FaDu = experiment: Antiproliferative activity against human FADU cells assessed as growth inhibition after 48 hrs by PrestoBlue dye based fluorescence assay; type: functional, cell-based
[25] = Antiproliferative activity against human UM-SCC-5 cells assessed as growth inhibition after 48 hrs by PrestoBlue dye based fluorescence assay; type: functional, cell-based; settings: UM-SCC-5, 48 h
[26] = Antiproliferative activity against human UM-SCC-6 cells assessed as growth inhibition after 48 hrs by PrestoBlue dye based fluorescence assay; type: functional, cell-based; settings: UM-SCC-6, 48 h

Compound: CCCCCCCCCCCCCCCCCCSCCNC(=O)[C@@H]1CCCN1C(=O)[C@H](CCCNC(=N)N)NC(=O)C1(NC(=O)[C@@H]2CCCN2C(=O)[C@H](Cc2cc(F)cc(F)c2)NC(=O)[C@@H](N)CSCCCCCCCCCCCCCCCCCC)CCC1 (H-C(X3)[Phe(3,5-F2)]P[Ac4c]RP-X1)
- EC50 (Jurkat): 21.7 µM
- EC50 (KOPN-8 [1]): 1 µM
- EC50 (MOLT-4): 6.5 µM
- EC50 (MV4-11): 9.2 µM
- EC50 (NALM-6): 5.6 µM
- EC50 [2]: 5.9 µM
- EC50 (THP-1): 9.5 µM
- EC50 (TF-1): 4.2 µM
- viability at 10 µM (KOPN-8 [3]): 87.7%
- Activity (KOPN-8 [4]): 1.09%
- Activity (KOPN-8 [5]): 9.22%
- Activity (KOPN-8 [6]): 2.04%
- viability at 10 µM (KOPN-8 [7]): 87.1%
- Activity (KOPN-8 [8]): 1.19%
- Activity (KOPN-8 [9]): 9.59%
- Activity (KOPN-8 [10]): 2.15%
- viability at 10 µM (KOPN-8 [11]): 91.6%
- Activity (KOPN-8 [12]): 0.58%
- Activity (KOPN-8 [13]): 6.63%
- Activity (KOPN-8 [14]): 1.23%
- viability at 10 µM (KOPN-8 [15]): 68.2%
- Activity (KOPN-8 [16]): 3.81%
- Activity (KOPN-8 [17]): 26.4%
- Activity (KOPN-8 [18]): 1.59%
- fold change (FC) (KOPN-8 [19]): 3.6
- Activity (KOPN-8 [20]): inactive

Compound: CN[C@@H](C)C(=O)N[C@H](C(=O)N1C[C@@H](Oc2ccccc2)C[C@H]1C(=O)N[C@@H](Cc1ccc(-c2ccccc2)cc1)C(=O)NCCS)C(C)(C)C (H-[NMeA][Tle][Pro(cis-4-OPh)][Bip]-Cysteamide)
- EC50 [21]: 9 µM
- EC50 (HCC1954): 3.9 µM
- EC50 (MCF7): 10.2 µM
- EC50 (MDA-MB-231): 6 µM
- EC50 (MOLT-4): 2.8 µM
- EC50 (NALM-6): 5.3 µM
- EC50 [22]: 2.9 µM
- EC50 [23]: 6.2 µM
- EC50 (SK-MEL-28): 6.1 µM
- EC50 (BXPC-3): 4.1 µM
- EC50 [24]: 8 µM
- EC50 (DU-145): 6.2 µM
- EC50 (VCaP): 7 µM
- EC50 (SW480): 9.2 µM
- EC50 (T84): 6.2 µM
- EC50 (FaDu): 3.9 µM
- EC50 [25]: 5.9 µM
- EC50 [26]: 6 µM
